Bioassay records from PubChem BioAssay.
PG9 Ab binder: PG9 antibody binding by small molecule. TR-FRET gp120-PG9 antibody binding. inhibition, % at 6.7 µM. 360,000 compounds, 0.43% hits; in the data active means inhibition above about 8.5%
MC4R antag cAMP: human MC4R antagonism in cAMP assay; 360,000 compounds, 0.48% hits; inhibition, % at 6.5 µM; P32245; MC4R-expressing cells, MTII-stimulated cAMP, LANCE TR-FRET;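 active means inhibition above its plate's cutoff, the mean of tested wells on that plate plus 3 SD, cut at about 29% in these data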;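 further: 0% = Melanotan II alone and 100% = Melanotan II plus saturating MCL0020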
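system = U2OS cells with stable human MC4R expression | also added = Melanotan II challenge after compound preincubation | dosing = one concentration, 6.5 µM nominal | incubation = compound 30 min, challenge 1 h, detection 1 h | measured by = TR-FRET with Eu-cAMP and labeled anti-cAMP, 671 nm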
Rev-erbA mod: Rev-erb alpha (human) modulation | P20393 | Rev-erbα–FITC-DNA binding, fluorescence polarization, 90 min | activity, % at 10 µM | 370,000 compounds, 0.79% hits | AID 1259318;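 active means activity above about 14%, limit read from the data; passing the limit was not always enough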;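 further: 0% = DMSO wells with 35 nM protein and 100% = DMSO wells with 750 nM protein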
Target sequence (P20393 whole entry, looked up): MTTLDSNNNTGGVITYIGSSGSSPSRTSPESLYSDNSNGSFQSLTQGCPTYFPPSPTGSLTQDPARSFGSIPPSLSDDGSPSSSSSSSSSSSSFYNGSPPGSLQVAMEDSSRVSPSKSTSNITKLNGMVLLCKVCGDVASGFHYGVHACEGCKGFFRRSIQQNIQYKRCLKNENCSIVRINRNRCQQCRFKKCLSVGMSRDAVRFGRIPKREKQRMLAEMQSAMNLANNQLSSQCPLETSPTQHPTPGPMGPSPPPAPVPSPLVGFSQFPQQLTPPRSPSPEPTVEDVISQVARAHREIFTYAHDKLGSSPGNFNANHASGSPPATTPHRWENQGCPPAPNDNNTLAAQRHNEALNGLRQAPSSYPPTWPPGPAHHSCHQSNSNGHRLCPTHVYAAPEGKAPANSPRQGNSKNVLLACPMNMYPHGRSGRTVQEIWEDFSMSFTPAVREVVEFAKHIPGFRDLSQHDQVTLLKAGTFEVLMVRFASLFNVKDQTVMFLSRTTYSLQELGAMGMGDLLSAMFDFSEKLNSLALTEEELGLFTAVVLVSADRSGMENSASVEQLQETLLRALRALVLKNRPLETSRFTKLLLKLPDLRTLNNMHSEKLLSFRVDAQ
MC4R ag barr: human MC4R agonism via beta-arrestin. U2OS MC4R beta-arrestin complementation, luminescence; percent of melanotan II response, DMSO zero. 360,000 compounds, 0.98% hits. AID 540308. activation, % at 8.9 µM;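 active means activation above a per-plate cutoff, the mean activation of sample wells on that plate plus 3 SD, cut at about 8% in these data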
NTR1 agonist: NTR1 (human) agonism; P30989; NTR1-U2OS beta-arrestin-GFP spot imaging, agonist mode; activation, % at 20 µM; 330,000 compounds, 0.17% hits;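 active means activation at or above 40% of the spot to cytoplasm intensity ratio, with at least 20 cells analyzed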;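 further: 0% = DMSO without peptide and 100% = 100 nM NTR1 peptide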
U2OS cAMP counter: nonselective cAMP signaling inhibitor, MC4R antagonist counter-screen. inhibition, % at 6.5 µM. parental U2OS, forskolin cAMP, LANCE TR-FRET. shares compounds with MC4R antag cAMP. 1,600 compounds, 26% hits;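 active means mean inhibition over triplicates above the low-control well mean plus 3 SD, set per campaign, cut at about 13% in these data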;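 further: signal is single emission at 671 nm which falls as cellular cAMP rises; 0% = forskolin-stimulated wells and 100% = buffer without forskolin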
MC4R antag conf: human MC4R cAMP antagonism confirmation; AID 602195; MC4R-expressing cells, MTII-stimulated cAMP, TR-FRET; inhibition, % at 6.5 µM; shares compounds with MC4R antag cAMP; 1,600 compounds, 27% hits; in the data active means inhibition above about 29%;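 further: 0% = agonist stimulated wells alone and 100% = agonist stimulated wells plus saturating reference antagonist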
* marks the source's active call; other numbers are inactive results. Rows were chosen to be rich in hits. Some 2.5% of all compounds tested hit in one or more screens of this group.

COc1ccc(CC2(CO)CCN(Cc3ccncc3)CC2)cc1 was read as PG9 Ab binder 0, MC4R antag cAMP 2, Rev-erbA mod 2, MC4R ag barr 1 and NTR1 agonist 4.
For O=C(Nc1sc2c(c1C(=O)O)CCCC2)c1ccc(F)cc1 the results were PG9 Ab binder 0, MC4R antag cAMP 19, Rev-erbA mod 0, MC4R ag barr 1 and NTR1 agonist 1.
`O=C(O)C1CSCN1` (stereo unspecified) gave Rev-erbA mod 3.
For CCOC(=O)CC1C(=O)NCCN1C(=S)Nc1ccccc1 (stereo unspecified) the results were PG9 Ab binder 0, MC4R antag cAMP 29*, Rev-erbA mod 4, MC4R ag barr 2, NTR1 agonist -1, U2OS cAMP counter -7 and MC4R antag conf -22.
Screening O=C(Nc1ccccc1)Nc1cc(Cl)cc(Cl)c1 returned PG9 Ab binder 0, MC4R antag cAMP 8, Rev-erbA mod 4, MC4R ag barr 1 and NTR1 agonist 12.
Screening COc1ccc(NC(=O)c2cc([N+](=O)[O-])ccc2N2CCN(C)CC2)cc1 returned PG9 Ab binder -2, MC4R antag cAMP 29*, Rev-erbA mod -4, MC4R ag barr 1, NTR1 agonist -1, U2OS cAMP counter -1 and MC4R antag conf 2.
Screening CN(CCOC(=O)c1cc2ccccc2o1)C1CN(Cc2cn(Cc3cccc(F)c3)nn2)S(=O)(=O)C1 (stereo unspecified) returned Rev-erbA mod -4.
Screening O=C(O)c1cccc2c1C(=O)c1ccc(N3CCN(Cc4ccc5c(c4)OCO5)CC3)cc1S2(=O)=O returned PG9 Ab binder 2, MC4R antag cAMP 33*, Rev-erbA mod -5, MC4R ag barr 2, U2OS cAMP counter -1 and MC4R antag conf -4.
`CC1CCCC(NC(=O)CSc2ccc(F)cc2)C1C` (stereo unspecified) gave PG9 Ab binder 1, MC4R antag cAMP 32*, Rev-erbA mod -3, MC4R ag barr 1, NTR1 agonist 0, U2OS cAMP counter 4 and MC4R antag conf 6.
`Cc1ccc(NC(=O)CSc2nnc(CNC(=O)c3cccs3)o2)cc1` gave PG9 Ab binder -3, MC4R antag cAMP 31*, Rev-erbA mod 3, MC4R ag barr 1, NTR1 agonist 7, U2OS cAMP counter 0 and MC4R antag conf -4.
Cc1ccc(C)c(Cn2c(C)nc3c(sc(=S)n3-c3ccccc3)c2=O)c1 was read as PG9 Ab binder 2, MC4R antag cAMP 31*, Rev-erbA mod -2, MC4R ag barr -1, NTR1 agonist 11, U2OS cAMP counter 2 and MC4R antag conf -5.
CC(=O)Nc1ccc(C(/C=C/c2ccccc2)Cc2ccccc2)cc1 (stereo unspecified) was read as Rev-erbA mod -1.
For Cc1cccn2c(CN3CCSCC3)c(C(=O)N3CCOCC3)nc12 the results were PG9 Ab binder 0, MC4R antag cAMP 29*, Rev-erbA mod 2, MC4R ag barr 0, NTR1 agonist 0, U2OS cAMP counter 1 and MC4R antag conf 4.
Screening O=C(Nc1nnc(SCc2ccc(F)cc2)s1)c1cnccn1 returned PG9 Ab binder -1, MC4R antag cAMP 32*, Rev-erbA mod 4, MC4R ag barr 0, NTR1 agonist -1, U2OS cAMP counter -4 and MC4R antag conf -11.
For CNC(C)c1ccc(S(N)(=O)=O)cc1 (stereo unspecified) the results were PG9 Ab binder -1, MC4R antag cAMP 38*, Rev-erbA mod 3, MC4R ag barr -1, NTR1 agonist 1, U2OS cAMP counter -3 and MC4R antag conf 2.
